Published values of several laboratories.
Target: Angiopoietin-1 receptor (TEK, Homo sapiens, UniProt Q02763)

SMILES | observed | technique | tested at | remaining binding
C[C@H]1CCN(c2nccc(-c3cnn4ncccc34)n2)C1 | binding | – | 1 µM | 82%
C[C@@H]1CN(c2cc(-c3nn(C)c4ccc(OC5(C)CC5)cc34)ncn2)C[C@H](C)O1 | cell-free assay | competition with immobilised ligand | 1 µM | 94%
Cc1cnc(Nc2ccc(C(=O)N3CCC(N4CCCC4)CC3)cc2)nc1-c1cc2ccccc2s1 | binding | competition with immobilised ligand | 1 µM | 11%
Cc1cnn2ncc(-c3ccnc(N(C)C)n3)c2c1 | binding | – | 1 µM | 100%
O=C(Nc1c[nH]nc1C(=O)NC1CCNCC1)c1cc(F)cc(F)c1 | binding | competition with immobilised ligand | 1 µM | 94%
O=C(NCCCN1CCOCC1)c1ccc(Nc2nccc(-c3cc4ccccc4s3)n2)cc1 | binding | competition with immobilised ligand | 1 µM | 58%
c1cncc(-c2cccc(Nc3nccc(NC4CCCCC4)n3)c2)c1 | binding | competition with immobilised ligand | 10 µM | 38%
C[C@@H]1CN(c2cc(-c3n[nH]c4ccc(OC5(C)CC5)cc34)ncn2)C[C@H](C)O1 | cell-free assay | competition with immobilised ligand | 0.1 µM | 100%
C=CC(=O)N1CCC(C(=O)NCC(=O)N2CCN(c3nc(-c4cnc(N)nc4C(F)F)nc(N4CCOCC4)n3)CC2)CC1 | binding | competition with immobilised ligand | 1 µM | 97%
O=C(c1ccc(Nc2ncc(Cl)c(-c3ccc(Cl)s3)n2)cc1)N1CCC(N2CCCC2)CC1 | binding | competition with immobilised ligand | 1 µM | 23%
CN(C)c1ncc(F)c(-c2cnn3ncccc23)n1 | binding | – | 1 µM | 100%
CN(C)C(=O)Cn1cc(-c2nc(C3(c4ccc(-c5cnc(N)nc5)cc4)CC3)no2)cn1 | cell-free assay | competition with immobilised ligand | 1 µM | 88%
CN(c1nccc(-c2cnn3ncccc23)n1)C1CC1 | binding | – | 1 µM | 100%
CNC(=O)c1ccc(Nc2ncc(C(F)(F)F)c(NCc3nccnc3N(C)S(C)(=O)=O)n2)cc1 | cell-free assay | competition with immobilised ligand | 0.1 µM | 69%
CN(CCCC(F)(F)F)c1nccc(-c2cnn3ncccc23)n1 | binding | – | 1 µM | 100%
O=C1CCc2cc(Nc3cc(OC4CCOCC4)c([N+](=O)[O-])cc3Cl)ccc2N1 | cell-free assay | competition with immobilised ligand | 1 µM | 76%
COc1ncc2cc3ccccc3nc2c1C#N | cell-free assay | competition with immobilised ligand | 5 µM | 88%
COc1cc(-c2cn(C3CCc4ccccc4N(CC(F)(F)F)C3=O)nn2)ccc1-n1ccc(C)n1 (stereo not shown) | cell-free assay | competition with immobilised ligand | 1 µM | 81%
N[C@@H]1CCN(c2nccc(-c3cnn4ncccc34)n2)C1 | binding | – | 1 µM | 98%
CC(C)(C)c1ccc(-c2nc(CBr)nn2-c2cccc(O)c2)cc1 | cell-free assay | competition with immobilised ligand | 10 µM | 99%
C[C@@H](c1cccc(C#N)c1)n1cc(Cl)cc(C(N)=O)c1=N | cell-free assay | competition with immobilised ligand | 1 µM | 90%
C[C@@H](c1ccc(-n2cnc3c(N)ncnc32)cc1)N1CCc2nn(C)c(Cc3ccccc3)c2C1=O | binding | competition with immobilised ligand | 0.1 µM | 81%
c1cnn2ncc(-c3ccnc(N4CCC45COC5)n3)c2c1 | binding | – | 1 µM | 83%
COc1cnc(Nc2cccc(S(N)(=O)=O)c2)nc1N1CCN(c2ccccc2)CC1 | binding | competition with immobilised ligand | 1 µM | 100%
C[C@@H]1CN(c2ccc3ncc(-c4ccc5[nH]nc(C6CC6)c5c4)n3n2)C[C@H](C)O1 | binding | competition with immobilised ligand | 0.5 µM | 100%
